Legend:
[1] = Cytotoxicity against human A549 cells after 24 hrs by MTT assay; format: cell-based; conditions: read-out: LD50
Phospholipase C [2] = target: T1, Phospholipase C (Bacillus cereus, UniProt P09598); experiment: Inhibition of Bacillus cereus phosphatidylcholine preferred phospholipase C after 100 seconds
T1 sequence (P09598 whole entry): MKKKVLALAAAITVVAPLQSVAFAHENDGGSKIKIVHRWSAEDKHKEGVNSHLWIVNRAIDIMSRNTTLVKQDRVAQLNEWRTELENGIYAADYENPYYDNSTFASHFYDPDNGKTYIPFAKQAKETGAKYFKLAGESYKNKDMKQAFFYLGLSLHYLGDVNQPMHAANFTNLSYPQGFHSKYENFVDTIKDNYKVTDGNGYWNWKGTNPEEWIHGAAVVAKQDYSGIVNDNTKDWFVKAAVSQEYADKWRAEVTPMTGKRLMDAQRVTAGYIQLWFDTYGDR
Procedure, shortened: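 Bacillus cereus PC-PLC activity measured by a coupled read-out: phosphorylcholine released by the enzyme is hydrolysed by alkaline phosphatase, and the freed phosphate ions are quantified. Substrate was 1,2-di-n-hexanoyl-sn-glycero-3-phosphocholine at 2 mM final, below its CMC of 11.1 mM. Compound CMC values were determined so the assay ran under non-micellar conditions.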

[3] = Critical micelle concentration of the compound; format: physicochemical
[4] = target: T2, Phospholipase C (Bacillus cereus) (UniProt P09598); experiment: Irreversible inhibition of Bacillus cereus phosphatidylcholine preferred phospholipase C assessed as residual activity after 10 mins
T2 sequence (whole entry): T1 sequence (P09598 whole entry)

Phospholipase C [5] = target: T1, Phospholipase C; experiment: Uncompetitive inhibition of Bacillus cereus phosphatidylcholine preferred phospholipase C by Dixon plot analysis
Phospholipase C [6] = target: T1, Phospholipase C; experiment: Mixed-type inhibition of Bacillus cereus phosphatidylcholine preferred phospholipase C by Dixon plot analysis
Phospholipase C [7] = target: T1, Phospholipase C; experiment: Non-competitive inhibition of Bacillus cereus phosphatidylcholine preferred phospholipase C by Dixon plot analysis

SMILES | CC50 at 24 h [1] [µM] | IC50 (Phospholipase C [2]) [µM] | CMC [3] [µM] | Activity [4] [%] | Ki (Phospholipase C [5]) [µM] | Ki (Phospholipase C [6]) [µM] | Ki (Phospholipase C [7]) [µM]
CCCCCCC(N)C(=O)N(O)CC[N+](C)(C)C.Cl.[Cl-] (centres undefined) | > 100 | 500 | > 500 | – | – | – | –
CCCCCCCCCCCCCCC(NC(=O)OC(C)(C)C)C(=O)N(CC[N+](C)(C)C)OCc1ccccc1.[I-] (centres undefined) | 27.6 | – | > 500 | 100 | – | – | –
CCCCCCC(NC(=O)OC(C)(C)C)C(=O)N(CCC[N+](C)(C)C)OCc1ccccc1.[I-] (centres undefined) | > 100 | 78 | 221 | – | – | – | –
CCCCCCCCCCC(N)C(=O)N(CCC[N+](C)(C)C)OCc1ccccc1.Cl.[Cl-] (centres undefined) | 43.4 | 50 | 141 | – | – | – | –
CCCCCCCCCCC(N)C(=O)N(O)CC[N+](C)(C)C.Cl.[Cl-] (centres undefined) | > 100 | 40 | > 500 | – | 12 | – | –
CCCCCCCCCCC(N)C(=O)N(CCCN(C)C)OCc1ccccc1.Cl.Cl (centres undefined) | 7 | 32 | 8 | – | – | – | –
CCCCCCCCCCC(NC(=O)OC(C)(C)C)C(=O)N(CC[N+](C)(C)C)OCc1ccccc1.[I-] (centres undefined) | 28.2 | 5 | > 500 | – | – | – | –
CCCCCCC(N)C(=O)N(CC[N+](C)(C)C)OCc1ccccc1.Cl.[Cl-] (centres undefined) | > 100 | > 500 | > 500 | – | – | – | –
CCCCCCC(N)C(=O)N(CCCN(C)C)OCc1ccccc1.Cl.Cl (centres undefined) | > 100 | > 500 | 158 | – | – | – | –
CCCCCCCCCCC(N)C(=O)N(CC[N+](C)(C)C)OCc1ccccc1.Cl.[Cl-] (centres undefined) | 76.1 | 10 | > 500 | – | – | – | –
CCCCCCCCCCCCCCCCCCC(N)C(=O)N(O)CC[N+](C)(C)C.Cl.[Cl-] (centres undefined) | 52.7 | 4 | 50 | – | – | – | –
CCCCCCCCCCC(N)C(=O)N(O)CCCN(C)C.Cl.Cl (centres undefined) | 40 | 100 | 79 | – | – | – | –
CCCCCCC(N)C(=O)N(O)CCCN(C)C.Cl.Cl (centres undefined) | > 100 | > 500 | > 500 | – | – | – | –
CCCCCCCCCCCCCCC(N)C(=O)N(O)CC[N+](C)(C)C.Cl.[Cl-] (centres undefined) | 100 | 2 | 120 | – | – | – | –
CCCCCCCCCCCCCCC(N)C(=O)N(CC[N+](C)(C)C)OCc1ccccc1.Cl.[Cl-] (centres undefined) | 75.3 | 4 | 90 | – | – | – | –
CCCCCCCCCCC(N)C(=O)N(O)CCC[N+](C)(C)C.Cl.[Cl-] (centres undefined) | > 100 | 58 | 97 | – | – | 26 | –
CCCCCCC(NC(=O)OC(C)(C)C)C(=O)N(CCCN(C)C)OCc1ccccc1 (centres undefined) | 21 | 77 | 75 | – | – | – | –
CCCCCCC(N)C(=O)N(O)CCC[N+](C)(C)C.Cl.[Cl-] (centres undefined) | > 100 | > 500 | > 500 | – | – | – | –
CCCCCCC(N)C(=O)N(CCC[N+](C)(C)C)OCc1ccccc1.Cl.[Cl-] (centres undefined) | > 100 | 100 | 210 | – | – | – | –
CCCCCCCCCCCCCCCCCCC(NC(=O)OC(C)(C)C)C(=O)N(CC[N+](C)(C)C)OCc1ccccc1.[I-] (centres undefined) | 25.1 | – | 75 | – | – | – | –
CCCCCCCCCCC(NC(=O)OC(C)(C)C)C(=O)N(CCCN(C)C)OCc1ccccc1 (centres undefined) | 6 | 8 | 10 | – | – | – | 2.5
CCCCCCCCCCCCCCCCCCC(N)C(=O)N(CC[N+](C)(C)C)OCc1ccccc1.Cl.[Cl-] (centres undefined) | 29 | 4 | 10 | – | – | – | –
CCCCCCC(NC(=O)OC(C)(C)C)C(=O)N(CC[N+](C)(C)C)OCc1ccccc1.[I-] (centres undefined) | > 100 | 56 | > 500 | – | – | – | –
CCCCCCCCCCC(NC(=O)OC(C)(C)C)C(=O)N(CCC[N+](C)(C)C)OCc1ccccc1.[I-] (centres undefined) | 17 | – | 40 | – | – | 2.5 | –

Reference: ChEMBL document CHEMBL1287788, “2-aminohydroxamic acid derivatives as inhibitors of Bacillus cereus phosphatidylcholine preferred phospholipase C PC-PLC(Bc)” (Bioorg Med Chem, 2010)
